# Reference: the M2OR odorant receptor database
# Assays:
# Conditions in all cases: stereoisomer not certain
# UniProt A2ASV2 = target: UniProt A2ASV2
# Method in brief: (§1)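 Whether a receptor–molecule pair is responsive (active) rests on the original authors' judgment that its measured signal was statistically different from baseline. Pairs without that judgment are non-responsive (inactive). Sources used varied assay methods, commonly transient luciferase assays in mammalian cell lines.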
# Q8VF87 L210I = tested on: Q8VF87 L210I
# Method in brief: as §1
# [1] = tested on: Q8VF87 V108T E162D V184F I202L L210I A279V
# Method in brief: as §1
# [2] = tested on: Q8VF87 V108T E162D V184F I202L L210I
# Method in brief: as §1
# [3] = tested on: Q8VF87 V108T E162D V184F I202L
# Method in brief: as §1
# Q8VF87 V108T E162D V184F = tested on: Q8VF87 V108T E162D V184F
# Method in brief: as §1
# Q8VF87 V108T E162D = tested on: Q8VF87 V108T E162D
# Method in brief: as §1
# Q8VF87 V108T = tested on: Q8VF87 V108T
# Method in brief: as §1
# Q8VF87 V184F = tested on: Q8VF87 V184F
# Method in brief: as §1
# UniProt A0PK57 = target: UniProt A0PK57
# Method in brief: as §1
# 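Note: active if original authors judged signal statistically different from baseline.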
# Chain of UniProt A2ASV2 (A2ASV2 as listed by the source): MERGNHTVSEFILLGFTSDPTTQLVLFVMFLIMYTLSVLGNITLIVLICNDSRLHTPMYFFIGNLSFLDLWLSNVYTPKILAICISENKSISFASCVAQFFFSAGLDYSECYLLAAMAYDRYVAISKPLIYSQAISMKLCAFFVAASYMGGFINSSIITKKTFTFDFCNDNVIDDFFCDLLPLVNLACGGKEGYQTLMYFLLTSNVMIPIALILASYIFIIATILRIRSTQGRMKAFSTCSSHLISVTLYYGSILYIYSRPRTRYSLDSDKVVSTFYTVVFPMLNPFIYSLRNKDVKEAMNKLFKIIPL
# Chain of UniProt A0PK57 (A0PK57 as listed by the source): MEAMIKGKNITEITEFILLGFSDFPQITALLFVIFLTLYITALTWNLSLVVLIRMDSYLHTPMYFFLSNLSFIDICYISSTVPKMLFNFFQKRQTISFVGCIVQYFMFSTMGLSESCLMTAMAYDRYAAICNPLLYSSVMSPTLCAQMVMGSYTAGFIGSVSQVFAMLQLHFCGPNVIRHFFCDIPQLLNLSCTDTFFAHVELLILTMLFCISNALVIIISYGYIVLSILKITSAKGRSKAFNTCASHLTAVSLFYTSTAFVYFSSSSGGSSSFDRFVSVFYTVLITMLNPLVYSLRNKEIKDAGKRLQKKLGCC
smiles,measurement,setting,value
O=c1ccc2ccccc2o1,odorant receptor agonist call,UniProt A2ASV2,active
CCC(S)C(C)CO (stereo unspecified),odorant receptor agonist call,Q8VF87 L210I,inactive
same,odorant receptor agonist call,[1],inactive
same,odorant receptor agonist call,[2],inactive
same,odorant receptor agonist call,[3],inactive
same,odorant receptor agonist call,Q8VF87 V108T E162D V184F,inactive
same,odorant receptor agonist call,Q8VF87 V108T E162D,inactive
same,odorant receptor agonist call,Q8VF87 V108T,inactive
same,odorant receptor agonist call,Q8VF87 V184F,inactive
CC1CCCCCCCCCCCCC(=O)C1 (stereo unspecified),odorant receptor agonist call,UniProt A0PK57,inactive
O=C1CCOc2ccccc21,odorant receptor agonist call,UniProt A2ASV2,inactive
